# Screens: PubChem, The Scripps Research Institute Molecular Screening Center
# OX1R antag-1: blocks the human orexin 1 receptor | 330,000 compounds, 1.8% hits | O43613 | inhibition, % at 6.6 µM | OX1R-expressing cells, FRET antagonist read-out; in the data active = inhibition mostly above about 38%, no sharp cut-off; inactive = mostly below about 40%;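 note: 0% = agonist challenge alone and 100% = reference antagonist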
# Target sequence (O43613 whole entry, looked up): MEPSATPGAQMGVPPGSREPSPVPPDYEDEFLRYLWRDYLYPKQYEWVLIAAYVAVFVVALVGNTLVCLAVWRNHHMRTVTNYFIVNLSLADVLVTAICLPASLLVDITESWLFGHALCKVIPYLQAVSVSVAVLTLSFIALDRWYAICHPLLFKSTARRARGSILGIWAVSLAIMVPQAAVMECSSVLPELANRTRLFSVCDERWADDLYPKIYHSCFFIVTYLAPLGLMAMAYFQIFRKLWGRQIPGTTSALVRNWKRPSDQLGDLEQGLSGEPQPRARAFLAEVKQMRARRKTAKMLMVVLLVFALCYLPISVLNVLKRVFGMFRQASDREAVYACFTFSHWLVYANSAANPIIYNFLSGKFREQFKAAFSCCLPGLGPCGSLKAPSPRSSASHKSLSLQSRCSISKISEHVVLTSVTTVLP
# GalR3 antag: blocks the human galanin receptor 3; HEK293 GalR3-CNG cAMP membrane potential fluorescence; galR3 body fused to GalR1 C-terminus; O60755; inhibition, % at 3 µM; 360,000 compounds, 0.44% hits; AID 651719;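 active = inhibition above the screen-wide average plus 3 SD, cut at about 13% in these data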;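 note: forskolin and galanin both at EC90 stimulate the cells; cAMP rise reported by CNG channel membrane potential dye signal; 0% = forskolin plus galanin with DMSO and 100% = forskolin alone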
# OX1R antag-2: blocks the human orexin 1 receptor; AID 434989; 330,000 compounds, 0.43% hits; O43613; CHO/OX1R cells, Fluo-8 calcium fluorescence, orexin A; inhibition, % at 5 µM;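 active = inhibition above its plate's threshold, mean inhibition of all tested compounds on the plate plus 3 SD, cut at about 37% in these data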;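 note: 0% = orexin A challenge wells and 100% = SB-334867-A antagonist wells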
# CHO parental Ca: counter-screen: ATP calcium response change in parental CHO cells | parental CHO-K1, ATP-induced calcium, Fluo-8 fluorescence | inhibition, % at 5.6 µM | 330,000 compounds, 0.63% hits;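 active = inhibition above that plate's mean sample inhibition plus 3 SD, cut at about 26% in these data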;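 note: 0% = ATP-challenged DMSO wells and 100% = DMSO wells without ATP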
#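 test system = CHO parental line | reagent = ATP stimulus | measured by = intracellular calcium via Fluo-8 no-wash fluorescent dye | control set = ATP and no-ATP DMSO wells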
# GPR7 antagonist: blocks human GPR7 receptor signaling | AID 1861 | inhibition, % at 4.4 µM | 290,000 compounds, 1.1% hits | GPR7-expressing cells, fluorescence antagonist assay | P48145; in the data active = inhibition above about 16%, passing the limit was not always enough;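 note: cells stimulated with the agonist NPW; 0% = agonist with vehicle and 100% = vehicle without agonist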
# GalR3 conf: confirmation of human galanin receptor 3 antagonists; shares compounds with GalR3 antag; HEK293 GalR3 CNG cAMP biosensor, membrane potential fluorescence; galR3 fused to GalR1 carboxy tail; challenged with forskolin and galanin at EC90; inhibition, % at 3 µM; 1,600 compounds, 59% hits; AID 652245;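 active = inhibition above the primary screen's cutoff, the mean inhibition of all screened compounds plus 3 SD, cut at about 13% in these data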;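 note: 0% = forskolin plus galanin and 100% = forskolin alone with DMSO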
# HEK-CNG parental: parental cell agonism counter-screen for GalR3 antagonists | shares compounds with GalR3 antag | HEK293-CNG parental cells, cAMP membrane potential fluorescence; normalised: DMSO wells 0%, forskolin wells 100% | activation, % at 3 µM | 1,600 compounds, 10% hits; in the data active = activation above about 1.3%
# Starred values were filed as active, the others as inactive; / = not tested or not shown. Sampled rows, rich in hits. Any-hit rate of the full collection: about 3.1%.
SMILES,OX1R antag-1,GalR3 antag,OX1R antag-2,CHO parental Ca,GPR7 antagonist,GalR3 conf,HEK-CNG parental
N#C/C(=N\Nc1cc(Cl)cc(Cl)c1)c1nnc2n1CCCCC2,18,15*,-37,-7,-2,0,1.7*
Cn1c(CNc2nc3ccccc3n2C)nc2ccccc21,15,15*,-26,-26,2,0,0
CCCc1cc(=O)oc2c(C)c(OCC(=O)N3CCC(C(=O)O)(c4ccccc4)CC3)ccc12,11,3,-13,-9,-11,/,/
COc1ccc(CCNC(=O)COc2coc(CN3c4ccccc4CC3C)cc2=O)cc1OC (centres undefined),5,-4,-20,-13,/,/,/
O=C(C1CCC1)N1CCN(S(=O)(=O)c2cc(F)ccc2F)CC1,/,-2,/,/,/,/,/
O=C(COC(=O)C12CC3CC(CC(Cl)(C3)C1)C2)Nc1ccccc1,1,-8,4,-6,/,/,/
Cn1cc(CNCc2ccc(OC(F)(F)F)cc2)c(-c2ccc3c(c2)OCCO3)n1,33,35*,16,40*,8,92*,1.7*
CC(=O)N1CCC(=NNc2ccc(S(N)(=O)=O)cc2[N+](=O)[O-])CC1,51,-7,2,2,-8,/,/
COc1ccc(/C=C2\SC(=N)N(c3ccc(F)cc3)C2=O)cc1OC,39,18*,7,-12,15,17*,1
CC(C)(CNC(=O)/C=C/c1ccc(F)cc1)CNC(=O)/C=C/c1ccc(F)cc1,22,31*,7,-9,7,15*,0
N#CC(C#N)=C(Nc1ccc(F)cc1)SCc1cccc(Br)c1,56,92*,36,70*,1,100*,0
COc1cc(/C=N/n2cnnc2)ccc1OCc1ccc(C)cc1,9,59*,2,-9,-5,44*,0
CC(=O)c1ccc(S(=O)(=O)N2CCN(c3ccnc4cc(Cl)ccc34)CC2)cc1,/,-8,/,/,/,/,/
COc1ccc(Cc2c(O)nc(SCC(=O)NC34CC5CC(CC(C5)C3)C4)[nH]c2=O)cc1,-1,-3,-15,-2,-9,4,0
CC1(C)CC(=O)C=C(c2ccc(COC(=O)C3CC3)cc2)C1=O,/,-7,/,/,/,/,/
COc1cccc(CN(C)C(=O)c2ccc(OCC(=O)Nc3cccc(C(F)(F)F)c3)c(OC)c2)c1,38,90*,52*,65*,/,94*,-1
Cc1cc(NC(=O)CSc2nnc(-c3ccco3)o2)no1,1,/,-7,-7,-19,-5,0
CC(C)Oc1ncnc2c1[nH]c1ccccc12,8,19*,11,5,-7,6,0
COC(=O)C1=C(C)N(Cc2ccccc2C(F)(F)F)C(=NCc2ccccc2)NC1c1cccc(F)c1 (centres undefined),/,-7,/,/,/,/,/
Cc1ccc(C(=O)Nc2nc(-c3ccccn3)cs2)s1,6,-3,7,-12,/,/,/
C[C@@H]1CN([C@@H](C)CO)C(=O)CCCn2nncc2CO[C@H]1CN(C)S(=O)(=O)c1ccc(-c2ccccc2)cc1,/,13*,/,/,/,45*,0
Cc1ccc(C(=O)NCCCn2ccnc2)cn1,12,/,-2,-4,-7,6,0
COc1ccc(-c2ccc(/C=C3\C(=O)N(c4ccccc4)N=C3c3ccccc3)o2)c([N+](=O)[O-])c1,18,-3,-1,-4,0,/,/
Cc1cc(C)cc(OCC(O)CN2CCC(CN3C(=O)c4cccc5cccc(c45)C3=O)CC2)c1 (centres undefined),18,28*,1,17,/,21*,8.2*
CCn1ncc(CN2CCC(C(=O)Nc3cccc(-c4cccc(F)c4)c3)CC2)c1C,3,-9,-31,-21,6,/,/
SMILES,OX1R antag-1,GalR3 antag,OX1R antag-2,CHO parental Ca,GPR7 antagonist,GalR3 conf,HEK-CNG parental
CCOc1cc(C2NC(=O)NC(C)=C2C(=O)OCc2ccccc2)ccc1O (centres undefined),10,13*,-12,-12,-13,15*,0
O=C(Cc1ccc(Br)cc1)Nc1ccccc1Cl,5,-2,-8,-1,1,/,/
CC(C)(C)c1ccc(-c2cn(-c3ccc(Br)cc3)c3[n+]2CCCS3)cc1,/,25*,/,/,56*,60*,1.7*
O=C(NCCc1ccc(Cl)cc1)c1cc(=O)[nH]c2ccccc12,7,-7,-5,-10,15,/,/
COc1cc2c3c(c1)C(C)CC(C)(C)N3C(=O)C2=O (centres undefined),44*,22*,-77,0,14,23*,1
O=C(NCc1ccco1)C(c1ccco1)N(Cc1cccs1)C(=O)Cn1nnc2ccccc21 (centres undefined),25,-3,-23,-18,-6,/,/
CCN(C(=O)COC(=O)c1cncc(Br)c1)C1CCS(=O)(=O)C1 (centres undefined),15,-5,-10,7,-5,/,/
CSc1ncnc2c1ncn2CCCN(C)CCc1ccccn1,/,-4,/,/,/,/,/
CC(NC(=O)c1ccccc1F)C12CC3CC(CC(C3)C1)C2 (centres undefined),39,-4,-35,-17,/,/,/
C#Cc1ccc(NC(=O)C2(C)CCN2C(=O)Cc2ccc(C(C)(C)C)cc2)cc1 (centres undefined),/,27*,/,/,/,94*,0
CC1(C)C(=O)Nc2ccccc2N1C(=O)COC(=O)c1cc(S(=O)(=O)N2CCOCC2)ccc1F,16,39*,-15,-23,-16,16*,0
CC(C)(C)C(=O)Nc1cccc(-c2nc3ccccc3[nH]2)c1,11,-1,-30,-3,5,/,/
CC1CCCN(CCCNC(=O)C2CCCN(c3ncnc4c3nc3n4CCCCC3)C2)C1 (centres undefined),10,3,-23,-16,-2,/,/
COc1ccc(CN2CCN(C3CCC3)CC2CCO)c(C)c1C (centres undefined),2,-4,-25,-14,-10,/,/
O=c1c([N+](=O)[O-])cccn1Cc1cccc(Cl)c1,22,-2,3,5,2,/,/
COc1cc2c(cc1OC)-c1cc(NC3CCCCCCC3)nc(=O)n1CC2,23,47*,-18,-28,-17,57*,1.4*
CCN(c1ccccc1)S(=O)(=O)c1ccc(C(=O)Oc2ccc(C(C)=O)cc2)cc1,5,14*,-3,-7,-7,-2,0
Cc1cc(NC(=O)CSc2nc(C(C)(C)C)nc3ccccc23)no1,24,-4,-24,-20,-5,/,/
CSc1ncccc1C(=O)N(C)CC(=O)Nc1cccc(F)c1,10,-3,0,-8,-8,/,/
COc1ccc(N(C(=O)c2snc(C(N)=O)c2N)C(C(=O)NC2CCCC2)c2ccco2)cc1 (centres undefined),10,18*,-37,-15,-10,0,0
